Laboratory results taken from the EternaBench riboswitch data.

Test system: MS2 coat protein
Experiment: apparent Kd, MS2 coat protein; higher = weaker binding; RNA-MaP array; FMN 200 µM where present
How it was run: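 Apparent Kd: the median of filtered binding-curve fits from single clusters. Designs were transcribed on Illumina sequencing-chip clusters by stalled E. coli RNA polymerase and titrated with SNAP-549-labelled MS2 coat protein from 0.7 or 1.5 nM, doubling to 3 µM, in 100 mM Tris-HCl pH 7.5, 80 mM KCl, 4 mM MgCl2, BSA, DTT, yeast tRNA and Tween-20. Each series ran without and then with constant ligand, and green signal was normalised to red-channel RNA signal and control-cluster median Fmax.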

[1] = designed as: OFF switch for flavin mononucleotide, no ligand
[2] = ligand present: flavin mononucleotide, designed as: OFF switch for flavin mononucleotide
[3] = designed as: ON switch for flavin mononucleotide, no ligand
[4] = ligand present: flavin mononucleotide, designed as: ON switch for flavin mononucleotide

Sequence | apparent Kd [1] [µM] | apparent Kd [2] [µM] | apparent Kd [3] [µM] | apparent Kd [4] [µM]
AAUAUUAAGUAGAAGGUAGAUAUUAUUUUAUUCAUGUUUACAUGAGGAUCACCCAUGUAUAAGUCUAAGGAUAUACAUCGAUAG | 0.0149 | 0.00993 | – | –
GGUGCAUAUGAGAAGGCGAUCAUGAAACAUGAUCGAGGAUAUCAUGUAAACAUGAGGAUCACCCAUGUAUGGGAAAAGUGCAUC | – | – | 0.0854 | 0.0107
CCCAAACUUGGGCUUGGUGGUGCAUAGGAUAUGCUUGAACAUGAGGAUCACCCAUGUGCAACUGUGCAGAAGGGUGCAGGGCCU | – | – | 0.0127 | 0.00831
CCAGACGUAGGAUAUACAUUUGGGUAAUCCCGCGGAUAAUUACAUGAGGAUCACCCAUGUAGAAGGGCGGUAAA | 0.0387 | 0.028 | – | –
AUAUUGUGAGGAUAUCCAAUAUAUGACAUGAGGAUCACCCAUGUUUCCACUCGUACCUCCGGAGAAGGCACUUAAA | 0.0205 | 0.0232 | – | –
UACCCUUGUGAGAAGGCGCCGCAGAUUUUACGGCGAGGAUAUCACAUGAGGAUCACCCAUGUUCCUGAGCCUACAAGUGUGGGC | 0.338 | 0.313 | – | –
GUUAAACAUGAGGAUCACCCAUGUAAGGAUAUGCUGCGGUCGCGAUGAAGUGACUGCAGCAGAAGGUACAAUUG | 0.109 | 0.0759 | – | –
UGGUACAUGGGAGGAUAUCAUGUACUUACAUGAGGAUCACCCAUGUCGAUGGAGACAUCGGAGAUUGAGAAGGCCCAUGUACCU | – | – | 1.22 | 0.0422
GUAUAUAUUACAUGAGGAUCACCCAUGUCAGAACGGGUAAUCAGAAGGUACUAUUAGAGAAAGAGUAAGGAUAUGAUUAUAUAC | – | – | 0.329 | 0.0339
AGAAACUACGAGAAGGACAAAACCGGUGCCGCAAACAUGAGGAUCACCCAUGUAGGAUAUCGUAGUUUCAGGAUCGUGAGAUCA | 0.0092 | 0.0312 | – | –
UAGUAUUAACGAGGAUAUAAUAUGUUCAAUUUUUUAUAUUGUUUACAUGAGGAUCACCCAUGUUAUUAGAAGGCGUAUGGGAUU | – | – | 0.0672 | 0.0588
CUACGUGUCGAGAAGGGCUCACGUAACGGAACAGCAGGAUAUCGACAUGAGGAUCACCCAUGUCGGAACGAACGGAUCUUUAAU | 0.00724 | 0.00818 | – | –
UUUAAACAGUCAGGAUAUGUAACGCACAACGGCGCAGAAGGGACAUGAGGAUCACCCAUGUUAUGGUUCUGGUACUAUGACGUU | 0.0184 | 0.0229 | – | –
AUCAGCUCGUCAGGAUAUACGUCACUGCGUCAGCAGUAUGGUAAGAUCACAUGAGGAUCACCCAUGUAGAAGGGACGAGCUGAU | 0.0622 | 0.663 | – | –
AACGCCAGUGAGAAGGCAUGUUCACAUGAGGAUCACCCAUGUAUACUCAUGAGGAUAUCAAAUGCGGACCAAAAUAAAAUAAGA | – | – | 0.464 | 0.0267
UUACUAUCACAGAAGGCUGGAUAGUAUAUAGACGGAGGAUAUGUGACAUGAGGAUCACCCAUGUUUCACCGACAUGAGGAUCAA | 0.0225 | 0.0541 | – | –
GAUAUGGGAGGAUAUGCAUAGAUAAAGAAACAUGUUCAACCACAUGAGGAUCACCCAUGUAGAAGGCCCAUAUC | 0.0319 | 0.147 | – | –
UGAGCAUGAGGAUAUACAAGGCGUGCGUGAGCACGAGGUUUACAUGAGGAUCACCCAUGUAGAAGGCAUGUUCU | 0.0191 | 0.0398 | – | –
UUUUACCAAGGAUAUACAUUUUUUUUAUUAUUUUCAUUAUAACAUGAGGAUCACCCAUGUAGAAGGUGGAUUUU | 0.054 | 0.0479 | – | –
UUUCCGCGAGGAUAUGCGGGCUGUGCUUUUCAUUUCUUACAACAUGAGGAUCACCCAUGUAGAAGGUGCUUCUU | 0.213 | 0.189 | – | –
UUUAUUAACAAGAAGGCAUACAUGAGGAUCACCCAUGUUCUACAUGGAUAAUGAGGAUAUUGCUAAUACAUGAGGAUCACCCAU | 0.0506 | 0.053 | – | –
ACUAUACGAGGAUAUACUGACGGGCCUCAGGCAUACAUCAGACAUGAGGAUCACCCAUGUAGAAGGCGUAUACU | 0.104 | 0.0406 | – | –
CCGGAAAUGCAGGAUAUCGUAUCGGAUACGAUACGAGAAGGGUAUACAUGAGGAUCACCCAUGUGUCCUGCCGG | 0.0425 | 0.0406 | – | –
UUUAAUUUGUAGAAGGACGACUAUUAAUAUUUCGUAGGAUAUACUAUUUACAUGAGGAUCACCCAUGUUUAAAUGGAACAAUGU | 0.00835 | 0.0124 | – | –
CCUAUACAUGAGGAUCACCCAUGUCAGGAUAUAGAAAGCUACGGAAUAGGACGUAGCACUAGAAGGGACUGGCU | 0.0292 | 0.0434 | – | –
GUCAGCUCGUGAGGAUAUACACCACUGCUUCGGCAGUGUAUUAAGAUCACAUGAGGAUCACCCAUGUAGAAGGCACGAGCUGAU | 0.0145 | 0.255 | – | –
GCACUGGAUGUAGGAUAUCAGGACGAUAAGUCCUGAGAAGGACAUGAGGAUCACCCAUGUAAACUCUAACCAGUGCAUAAUAUA | 0.014 | 0.0204 | – | –
CAAAAGUAUAACAAUUUCGAGGCACAGGAUAUGAGUGUGCACAUGAGGAUCACCCAUGUUAUAACUUAGAAGGGUGACCAUUGC | – | – | 0.265 | 0.443

Sequence | apparent Kd [1] [µM] | apparent Kd [2] [µM] | apparent Kd [3] [µM] | apparent Kd [4] [µM]
CUGAGGAAAGGAUAUACAUCAAACUCCUCAUCCUCGAAAGAACAUGAGGAUCACCCAUGUAGAAGGUUCGCGGU | 0.0372 | 0.0298 | – | –
AUCAGCUCGUCAGGAUAUACGUCACUGCGUCAGCAGUGUGGUAAGAGCACAUGAGGAUCACCCAUGUAGAAGGGACGAGCUGAU | 0.00631 | 0.00948 | – | –
GUGCCGAACCUAGGAUAUCUUAUCGGGUUCCGCCGUGGCUUAGCGACAUGAGGAUCACCCAUGUAAGAGAAGGAGGUGGUGGAG | 0.299 | 0.259 | – | –
CCCAUCGCAUGAGGAUAUGGUCAGGUUUCCUGACCAGAAGGCAUGUCAUAAGACAUGAGGAUCACCCAUGUAGUUAAGAUGGGA | – | – | 0.672 | 0.0475
GUGAUCCCGGUUAGGAUAUUAGUGAUGUACACCUCUGAGAAGGGACAUGAGGAUCACCCAUGUCGCCUUGAAAC | 0.0177 | 0.0226 | – | –
GUCAGCUCGUGAGGAUAUACAACACUGCUUAGGCAGUGUAUUAAGAUCACAUGAGGAUCACCCAUGUAGAAGGCACGAGCUGAU | 0.0136 | 0.222 | – | –
AGCAGACGAGGAUAUAGAUGGAAUGACAUGAGGAUCACCCAUGUGAUCGAUCUAUUUGAUUUAGAAGGUGUCUGCU | 0.0125 | 0.0151 | – | –
UGUCGGAGCAGAGGAUAUUACAUGAGGAUCACCCAUGUAUGAACCAAUAGCUGGGAACAGCAAUGUAAGAAGGCUGCUCCGACA | 0.0186 | 0.201 | – | –
UGGUUGUGUGUCAGGAUAUGGUCUGGUGUUUCGGGCUAGAAGGGACAUGAGGAUCACCCAUGUGGCUGGUGCGC | 0.149 | 0.186 | – | –
GUCAGCUCGUGAGGAUAUACAACACUGCUACGGCAGUGUAUUAAGAUCACAUGAGGAUCACCCAUGUAGAAGGCACGAGCUGAU | 0.014 | 0.242 | – | –
GAAGCACGCAUUAACAUGAGGAUCACCCAUGUGAAAACACGUGAGGAUAUGGAUCUGAAGAAGAUCCAGAAGGCACCGUGCUAA | – | – | 0.00544 | 0.00478
CAUUAAUUCAUUAUAGUAAUUUUACAGGAUAUGUAACAUGAGGAUCACCCAUGUAUUCUUGGUUAACAGAAGGGUAUUACUUGU | 0.0193 | 0.0297 | – | –
GGUUACAUCGGAGGAUAUCAUGUAAAUACAUGAGGAUCACCCAUGUCGAUGGAGACAUCGGAGAUUGAGAAGGCCGAUGUACCG | – | – | 0.17 | 0.00797
UACAGCGUAGAUAAUAAUGAAUACAUGAGGAUCACCCAUGUAUAGGAUAUGCAGUGGAAUACACUGCAGAAGGAUACAUCGCUG | 0.0164 | 0.023 | – | –
UUAAUUAUACAAGGAUAUCUAUUGUUAUGUCGACUUACAUGAGGAUCACCCAUGUUAAUAUAUGAAGAGAAGGUGUAUUUUCAG | – | – | 0.157 | 0.09
CCUCAGUAAGGAUAUCAGCUUAUGGAGUUGGUAAUGAGAGCUGAGAAGGUACAUGAGGAUCACCCAUGUUAGUU | 0.0277 | 0.0737 | – | –
GGAUCGAGUGUGAGGAUAUGCUGGUCCUUGGAUCAGCAGAAGGCACAUGAGGAUCACCCAUGUCCAAACGGUCC | 0.266 | 0.388 | – | –
GGACGGAAAGUGAGGAUAUGCUCUACCUCGGUAGAGCAGAAGGCACAUGAGGAUCACCCAUGUGAUUACUGUUC | 0.0255 | 0.184 | – | –
UAUAUUUAUGUAGGAUAUGGUAUAUAAAAUAUACCAGAAGGACAUGAGGAUCACCCAUGUAUGAAAUUCCAUAAUUGCCGUGUA | 0.0127 | 0.0148 | – | –
AUAGGGUGAGGAUAUCCAUCUGGAUCAGACUAGAUCCUGAUGGAGAAGGCACAUGAGGAUCACCCAUGUGAGUU | 0.125 | 0.151 | – | –
AAUAAACUCACAGGAUAUAGCAGAGGUCGCGUGAACUUACAGACGACGAGGCUAGAAGGGUGACCACAUGAGGAUCACCCAUGU | – | – | 0.312 | 0.0654
GCAUGUAAGCAGAAGGGCAGACAUUUUGAUGCUGCAGGAUAUGCAGAAUCAUAUCCACAUGAUAACAUGAGGAUCACCCAUGUA | 0.0199 | 0.0243 | – | –
UGCAGCGUGCACAUGAGGAUCACCCAUGUGCCAGUGGACGCACAGGAUAUGCAAUCGUACGGCUAGCAGAAGGGUGGGUCUCAC | – | – | 0.00737 | 0.007
CGCAAGUCAGGAUAUUCGACUGGUCCAUCUGUGGAUUUGUAGGAGAAGGGACAUGAGGAUCACCCAUGUUUGUU | 0.0306 | 0.0239 | – | –
CGGGUCUGAGGAUAUCCAUCUUCAUACAUGAGGAUCACCCAUGUUCACCCUUGGGUUCCCGGAGAAGGCAGUUUUC | 0.065 | 0.0678 | – | –
UAUUUACAUGAGGAUCACCCAUGUCAGGAUAUGCGUCUAUCGUCGAAAGACGAUAGUUGCAGAAGGGACAAUAU | 0.0628 | 0.123 | – | –
CUGACAGCGCAGAAGGGAGAUCCUACAUGAGGAUCACCCAUGUGGGCUCUCAGGAUAUGCACGUGUAUGCUGAAAGUAGCAUUG | – | – | 0.0172 | 0.00717
